{"source": "the RNAGym collection of RNA variant scans (doi:10.1002/anie.201605470)", "parents": {"B1": {"name": "Osa-1-4 twister ribozyme (parent)", "chain": "CCGCCUAACACUGCCAAUGCCGGUCCCAAGCCCGGAUAAAAGUGGAGGGGGCGG"}}}
{"variants_of": "B1", "experiment": "self-cleavage, relative activity (ratio to wild type); higher = more cleavage; co-transcriptional", "how_it_was_run": "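Values are relative activity: the fraction cleaved, normalised to wild type. A doped DNA template for a 54-nucleotide twister ribozyme from Oryza sativa had 97 % wild-type base and 1 % of each other base at the 48 positions downstream of the cleavage site. The RNA was transcribed in vitro for 2 h at 37 °C so that it could cleave itself co-transcriptionally, then sequenced deeply, with cleavage status scored from the presence or absence of upstream sequence in reads.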"}
{"variant": "CCGCCUAAAACUGCCAAUGCCGGUCCCAAGCCCGGAUAAAAGUGGAUGGGGCGG", "note": "[C9A G47U]", "self-cleavage": 0.03}
{"variant": "CCGCCUAAAACUGCCAAUGCCGGUCCCAAGCCCGGAUAAAAGUGGACGGGGCGG", "note": "[C9A G47C]", "self-cleavage": 0.03}
{"variant": "CCGCCUAAAACUGCCAAUGCCGGUCCCAAGCCCGGAUAAAAGUGGAAGGGGCGG", "note": "[C9A G47A]", "self-cleavage": 0.05}
{"variant": "CCGCCUAAGACUGCCAAUGCCGGUCCCAAGCCCGGAUAAAAGUGGAGUGGGCGG", "note": "[C9G G48U]", "self-cleavage": 0.06}
{"variant": "CCGCCUAAGACUGCCAAUGCCGGUCCCAAGCCCGGAUAAAAGUGGAGAGGGCGG", "note": "[C9G G48A]", "self-cleavage": 0.07}
{"variant": "CCGCCUAAGACUGCCAAUGCCGGUCCCAAGCCCGGAUAAAAGUGGAGCGGGCGG", "note": "[C9G G48C]", "self-cleavage": 0.08}
{"variant": "CCGCCUAAGACUGCCAAUACCGGUCCCAAGCCCGGAUAAAAGUGGAGGGGGCGG", "note": "[C9G G19A]", "self-cleavage": 0.2}
{"variant": "CCGCCUAAGACUGCCAAUUCCGGUCCCAAGCCCGGAUAAAAGUGGAGGGGGCGG", "note": "[C9G G19U]", "self-cleavage": 0.11}
{"variant": "CCGCCUAAGACUGCCAAUCCCGGUCCCAAGCCCGGAUAAAAGUGGAGGGGGCGG", "note": "[C9G G19C]", "self-cleavage": 0.06}
{"variant": "CCGCCUAAAACUGCCAAUGCCGGUCCCAAGCCCGGAUAAAAGUGUAGGGGGCGG", "note": "[C9A G45U]", "self-cleavage": 0.03}
{"variant": "CCGCCUAAGACUGCCAAUGCCUGUCCCAAGCCCGGAUAAAAGUGGAGGGGGCGG", "note": "[C9G G22U]", "self-cleavage": 0.14}
{"variant": "CCGCCUAAGACUGCCAAUGCCAGUCCCAAGCCCGGAUAAAAGUGGAGGGGGCGG", "note": "[C9G G22A]", "self-cleavage": 0.15}
{"variant": "CCGCCUAAGACUGCCAAUGCCCGUCCCAAGCCCGGAUAAAAGUGGAGGGGGCGG", "note": "[C9G G22C]", "self-cleavage": 0.05}
{"variant": "CCGCCUAAAACUGCCAAUGCCGGUCCCAAGCCCGGAUAAAAGUGGAGUGGGCGG", "note": "[C9A G48U]", "self-cleavage": 0.02}
{"variant": "CCGCCUAAAACUGCCAAUGCCGGUCCCAAGCCCGGAUAAAAGUGGAGCGGGCGG", "note": "[C9A G48C]", "self-cleavage": 0.02}
{"variant": "CCGCCUAAAACUGCCAAUGCCGGUCCCAAGCCCGGAUAAAAGUGGAGAGGGCGG", "note": "[C9A G48A]", "self-cleavage": 0.02}
{"variant": "CCGCCUAAGACUGCCAAUGCCGGUCCCAAGCCCAGAUAAAAGUGGAGGGGGCGG", "note": "[C9G G34A]", "self-cleavage": 0.29}
{"variant": "CCGCCUAAGACUGCCAAUGCCGGUCCCAAGCCCCGAUAAAAGUGGAGGGGGCGG", "note": "[C9G G34C]", "self-cleavage": 0.3}
{"variant": "CCGCCUAAGACUGCCAAUGCCGGUCCCAAGCCCUGAUAAAAGUGGAGGGGGCGG", "note": "[C9G G34U]", "self-cleavage": 0.12}
{"variant": "CCGCCUAAAACAGCCAAUGCCGGUCCCAAGCCCGGAUAAAAGUGGAGGGGGCGG", "note": "[C9A U12A]", "self-cleavage": 0.16}
{"variant": "CCGCCUAAAACGGCCAAUGCCGGUCCCAAGCCCGGAUAAAAGUGGAGGGGGCGG", "note": "[C9A U12G]", "self-cleavage": 0.08}
{"variant": "CCGCCUAAAACCGCCAAUGCCGGUCCCAAGCCCGGAUAAAAGUGGAGGGGGCGG", "note": "[C9A U12C]", "self-cleavage": 0.1}
{"variant": "CCGCCUAAGACUGCCAAUGCCGGUCCCAACCCCGGAUAAAAGUGGAGGGGGCGG", "note": "[C9G G30C]", "self-cleavage": 0.04}
{"variant": "CCGCCUAAGACUGCCAAUGCCGGUCCCAAUCCCGGAUAAAAGUGGAGGGGGCGG", "note": "[C9G G30U]", "self-cleavage": 0.04}
{"variant": "CCGCCUAAGACUGCCAAUGCCGGUCCCAAACCCGGAUAAAAGUGGAGGGGGCGG", "note": "[C9G G30A]", "self-cleavage": 0.02}
{"variant": "CCGCCUAAGACUACCAAUGCCGGUCCCAAGCCCGGAUAAAAGUGGAGGGGGCGG", "note": "[C9G G13A]", "self-cleavage": 0.06}
{"variant": "CCGCCUAAGACUCCCAAUGCCGGUCCCAAGCCCGGAUAAAAGUGGAGGGGGCGG", "note": "[C9G G13C]", "self-cleavage": 0.03}
{"variant": "CCGCCUAAGACUUCCAAUGCCGGUCCCAAGCCCGGAUAAAAGUGGAGGGGGCGG", "note": "[C9G G13U]", "self-cleavage": 0.03}
{"variant": "CCGCCUAAGACCGCCAAUGCCGGUCCCAAGCCCGGAUAAAAGUGGAGGGGGCGG", "note": "[C9G U12C]", "self-cleavage": 0.1}
{"variant": "CCGCCUAAGACAGCCAAUGCCGGUCCCAAGCCCGGAUAAAAGUGGAGGGGGCGG", "note": "[C9G U12A]", "self-cleavage": 0.13}
{"variant": "CCGCCUAAGACGGCCAAUGCCGGUCCCAAGCCCGGAUAAAAGUGGAGGGGGCGG", "note": "[C9G U12G]", "self-cleavage": 0.11}
{"variant": "CCGCCUAAGACUGCCAAUGCCGGUCCCAAGCCCGGAUAAAAGUGGAGGGGGCGG", "note": "[C9G]", "self-cleavage": 0.93}
{"variant": "CCGCCUAAGACUGCCAAUGCCGGACCCAAGCCCGGAUAAAAGUGGAGGGGGCGG", "note": "[C9G U24A]", "self-cleavage": 0.08}
{"variant": "CCGCCUAAGACUGCCAAUGCCGGCCCCAAGCCCGGAUAAAAGUGGAGGGGGCGG", "note": "[C9G U24C]", "self-cleavage": 0.1}
{"variant": "CCGCCUAAGACUGCCAAUGCCGGUCCCAAGCCCGGAUAAAAGUGCAGGGGGCGG", "note": "[C9G G45C]", "self-cleavage": 0.04}
{"variant": "CCGCCUAAGACUGCCAAUGCCGGUCCCAAGCCCGGAUAAAAGUGAAGGGGGCGG", "note": "[C9G G45A]", "self-cleavage": 0.11}
{"variant": "CCGCCUAAGACUGCCAAUGCCGGUCCCAAGCCCGGAUAAAAGUGUAGGGGGCGG", "note": "[C9G G45U]", "self-cleavage": 0.07}
{"variant": "CCGCCUAAGACUGCCAAUGCCGGUCCCAAGCCCGGAUAAAAGUGGAAGGGGCGG", "note": "[C9G G47A]", "self-cleavage": 0.09}
{"variant": "CCGCCUAAGACUGCCAAUGCCGGUCCCAAGCCCGGAUAAAAGUGGAUGGGGCGG", "note": "[C9G G47U]", "self-cleavage": 0.07}
{"variant": "CCGCCUAAGACUGCCAAUGCCGGUCCCAAGCCCGGAUAAAAGUGGACGGGGCGG", "note": "[C9G G47C]", "self-cleavage": 0.06}
{"variant": "CCGCCUAAAACUGCCAAUGCCGGUCCCAAGCCCGGAUAAAAGUGGAGGGGGCAG", "note": "[C9A G53A]", "self-cleavage": 0.29}
{"variant": "CCGCCUAAAACUGCCAAUGCCGGUCCCAAGCCCGGAUAAAAGUGGAGGGGGCUG", "note": "[C9A G53U]", "self-cleavage": 0.09}
{"variant": "CCGCCUAAAACUGCCAAUGCCGGUCCCAAGCCCGGAUAAAAGUGGAGGGGGCCG", "note": "[C9A G53C]", "self-cleavage": 0.03}
{"variant": "CCGCCUAAGACUGCCAAUGCCGGUCCCAAGCCCGGAUAAAAGUCGAGGGGGCGG", "note": "[C9G G44C]", "self-cleavage": 1.04}
{"variant": "CCGCCUAAGACUGCCAAUGCCGGUCCCAAGCCCGGAUAAAAGUUGAGGGGGCGG", "note": "[C9G G44U]", "self-cleavage": 0.95}
{"variant": "CCGCCUAAGACUGCCAAUGCCGGUCCCAAGCCCGGAUAAAAGUAGAGGGGGCGG", "note": "[C9G G44A]", "self-cleavage": 0.82}
{"variant": "CCGCCUAAGACUGCCAAUGCCGGUCCCAAGCCCGCAUAAAAGUGGAGGGGGCGG", "note": "[C9G G35C]", "self-cleavage": 0.16}
{"variant": "CCGCCUAAGACUGCCAAUGCCGGUCCCAAGCCCGUAUAAAAGUGGAGGGGGCGG", "note": "[C9G G35U]", "self-cleavage": 0.44}
{"variant": "CCGCCUAAGACUGCCAAUGCCGGUCCCAAGCCCGAAUAAAAGUGGAGGGGGCGG", "note": "[C9G G35A]", "self-cleavage": 0.47}
